Results as given in publication PMC12166265 (Clinical Pharmacology and Therapeutics, 2025).
Like-named read-outs stand apart in the source and are kept apart here. One block for each compound: values may come before it.

Assays:
[1] = assay type: in vivo, human; details: for Effect of eltrombopag administration on plasma concentrations (in words): eltrombopag 75 mg daily for 5 days
[2] = test system: ABCG2 p.Q141K variant; assay type: in vivo, human; details: rosuvastatin 10 mg
Method in brief: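 Open-label fixed-sequence crossover in 11 healthy non-smoking adults aged 18–64. Single oral rosuvastatin 10 mg given after an overnight fast, with fasting continued 4 h. Heparinised venous plasma was stored at −70°C and analysed by LC–MS. ABCG2 c.421C>A was genotyped blind by PCR and Sanger sequencing. Nine CC and two CA subjects were compared at T = 0 h and by noncompartmental PK, using log-transformed geometric means and unpaired t-tests.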

[3] = both, human, plasma, oral, 10 mg
[4] = human, in vivo, listed as rosuvastatin
[5] = rosuvastatin + eltrombopag arm, geometric mean (90% CI)
[6] = rosuvastatin alone arm, geometric mean (90% CI)

Compound: CC(C)c1nc(N(C)S(C)(=O)=O)nc(-c2ccc(F)cc2)c1/C=C/[C@@H](O)C[C@@H](O)CC(=O)O [Rosuvastatin, reference compound]
AUC(0-inf) ([1]; both, human, plasma, oral): 116 ng·h/mL
CL/F ([1]; both, human, plasma, oral): 19.7 mL/min/kg
Cmax ([1]; both, human, plasma, oral): 10.9 ng/mL
half-life ([1]; both, human, plasma, oral): 8.8 h
AUC(0-inf) [1, 3]: 69.1 ng·h/mL
CL/F [1, 3]: 32.7 mL/min/kg
Cmax [1, 3]: 5.4 ng/mL
half-life [1, 3]: 10.4 h
AUC(0-t) ([1]; both, human, plasma, oral, 10 mg, AUC0−4, rosuvastatin alone arm, geometric mean (90% CI)): 11.8 ng·h/mL
AUC(0-t) ([1]; both, human, plasma, oral, AUC0−4, rosuvastatin + eltrombopag arm, geometric mean (90% CI)): 25 ng·h/mL
AUC0−4, geometric mean ratio (90% CI) of rosuvastatin + eltrombopag arm to rosuvastatin alone arm ([1]; human, in vivo): 2.12 (1.71–2.62); P = 0.002
AUC0−INF, geometric mean ratio (90% CI) of rosuvastatin + eltrombopag arm to rosuvastatin alone arm ([1]; human, in vivo): 1.80 (1.49–2.17); P = 0.002
CL/F/kg, geometric mean ratio (90% CI) of rosuvastatin + eltrombopag arm to rosuvastatin alone arm ([1]; human, in vivo): 0.56 (0.46–0.67); P = 0.02
Cmax, geometric mean ratio (90% CI) of rosuvastatin + eltrombopag arm to rosuvastatin alone arm ([1]; human, in vivo): 2.01 (1.59–2.53); P = 0.002
T1/2, geometric mean ratio (90% CI) of rosuvastatin + eltrombopag arm to rosuvastatin alone arm ([1]; human, in vivo): 0.88 (0.78–0.99); P = 0.13
V/F/kg, geometric mean ratio (90% CI) of rosuvastatin + eltrombopag arm to rosuvastatin alone arm ([1]; human, in vivo): 0.49 (0.38–0.63); P = 0.004
AUC0−4, geometric mean ratio (90% CI) of rosuvastatin + eltrombopag arm to rosuvastatin alone arm [1, 4]: 2.1
AUC0−INF, geometric mean ratio (90% CI) of rosuvastatin + eltrombopag arm to rosuvastatin alone arm [1, 4]: 1.8
Cmax, geometric mean ratio (90% CI) of rosuvastatin + eltrombopag arm to rosuvastatin alone arm [1, 4]: twofold
Tmax ([1]; rosuvastatin + eltrombopag arm): 4 (3.5–5) h
V/F/kg [1, 5]: 14.9 (11.5–17.8) L/kg
V/F/kg ([1]; rosuvastatin + eltrombopag arm, geometric mean (90% CI), listed as rosuvastatin): 14.9 L/kg
Tmax ([1]; rosuvastatin alone arm): 5 (1.5–5) h
V/F/kg [1, 6]: 29.3 (22.8–37.7) L/kg
V/F/kg ([1]; rosuvastatin alone arm, geometric mean (90% CI), listed as rosuvastatin): 29.3 L/kg
AUC0–4, fold higher in p.Q141K variant vs reference allele [2]: 2.9 fold
AUC0–INF, fold higher in p.Q141K variant vs reference allele [2]: 2.6 fold
Cmax, fold higher in p.Q141K variant vs reference allele [2]: 2.4 fold

Effect of eltrombopag administration on plasma concentrations (in words) [1]: no effect
AUC0−24, geometric mean ratio (90% CI) of rosuvastatin + eltrombopag arm to rosuvastatin alone arm ([1]; human, in vivo): 0.96 (0.88–1.04); P = 0.50
C0, geometric mean ratio (90% CI) of rosuvastatin + eltrombopag arm to rosuvastatin alone arm ([1]; human, in vivo): 0.90 (0.83–0.98); P = 0.05
Cmax, geometric mean ratio (90% CI) of rosuvastatin + eltrombopag arm to rosuvastatin alone arm ([1]; human, in vivo): 0.95 (0.88–1.03); P = 0.33
AUC0−24 [1, 5]: 16.2 (14.2–18.4) nM*h
C0 [1, 5]: 0.74 nM
Cmax [1, 5]: 0.89 nM
AUC0−24 [1, 6]: 16.9 (15.3–18.6) nM*h
C0 [1, 6]: 0.81 nM
Cmax [1, 6]: 0.93 nM
Compound: Coproporphyrin-I [CP‐I]

Effect of eltrombopag administration on plasma concentrations (in words) [1]: no effect
AUC0−24, geometric mean ratio (90% CI) of rosuvastatin + eltrombopag arm to rosuvastatin alone arm ([1]; human, in vivo): 0.93 (0.80–1.08); P = 0.44
C0, geometric mean ratio (90% CI) of rosuvastatin + eltrombopag arm to rosuvastatin alone arm ([1]; human, in vivo): 0.75 (0.64–0.88); P = 0.01
Cmax, geometric mean ratio (90% CI) of rosuvastatin + eltrombopag arm to rosuvastatin alone arm ([1]; human, in vivo): 0.83 (0.70–0.98); P = 0.08
AUC0−24 [1, 5]: 1.70 (1.46–1.99) nM*h
C0 [1, 5]: 0.09 nM
Cmax [1, 5]: 0.11 nM
AUC0−24 [1, 6]: 1.83 (1.60–2.09) nM*h
C0 [1, 6]: 0.12 nM
Cmax [1, 6]: 0.13 nM
Compound: Coproporphyrin-III [CP‐III]
